Screens as filed in PubChem BioAssay.
Most compounds without a hit are left out; they make up all but 3.8% or so of the library.
MrgX1 antag: human MrgX1 receptor antagonism, primary screen; B-score at 10 µM; 310,000 compounds, 1.3% hits; MRGX1-HEK293 calcium flux, Fluo-4, BAM8-22 antagonism; active compounds read low; AID 588676;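 active means calcium-response B-score plate-corrected more than 3 library SD below zero, starting fluorescence within 5 deviations, no agonist response on first addition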;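 further: peak minus trough fluorescence over baseline after final BAM8-22 challenge near maximal dose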
Target sequence (Q96LB2 whole entry, looked up): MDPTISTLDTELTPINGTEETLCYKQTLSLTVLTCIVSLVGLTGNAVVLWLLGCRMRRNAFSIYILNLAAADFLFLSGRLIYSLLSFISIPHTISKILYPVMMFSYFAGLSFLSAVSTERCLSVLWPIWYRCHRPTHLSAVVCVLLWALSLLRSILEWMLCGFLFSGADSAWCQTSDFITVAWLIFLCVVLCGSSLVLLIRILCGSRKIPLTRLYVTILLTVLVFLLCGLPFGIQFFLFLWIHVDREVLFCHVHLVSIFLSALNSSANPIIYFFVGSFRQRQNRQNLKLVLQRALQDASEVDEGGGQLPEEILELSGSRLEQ
MrgX1 agonist: activates human MrgX1 receptor signaling. MrgX1-HEK293 cells, Fluo-4 calcium fluorescence, agonist mode; active compounds read high. B-score at 10 µM. AID 588627. 310,000 compounds, 0.44% hits. Q96LB2;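 active means calcium response B-score plate-corrected fluorescence ratio at least 3 library SD, with starting fluorescence B-score inside 5 SD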
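Material – MrgX1-expressing HEK293 cells · Input – 15,000 cells seeded per well · Dosing – compound as first of three additions · Times – overnight seeding, then 1 h dark dye loading · Measured by – kinetic Fluo-4 NW fluorescence of intracellular calcium · Read-out – B-scored fluorescence response ratio · Benchmarks – positive and negative control wells on each plate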
RGS4 inh: human RGS4 inhibition; P49798; 310,000 compounds, 0.45% hits; B-score at 10 µM; AID 463165; HEK293 M3R/RGS4 inducible, Fluo-4 calcium flux; active compounds read high; triggered by carbachol at its EC20;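 active means B-score, a plate-corrected calcium signal, over three deviations above library mean, with baseline fluorescence within five deviations of library mean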;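 further: RGS4 expression induced by doxycycline in cells with stable M3 receptor; B-score is computed from the integrated fluorescence ratio over baseline after carbachol; higher B-score means a larger calcium signal and so more RGS4 inhibition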
Target sequence (P49798 whole entry, looked up): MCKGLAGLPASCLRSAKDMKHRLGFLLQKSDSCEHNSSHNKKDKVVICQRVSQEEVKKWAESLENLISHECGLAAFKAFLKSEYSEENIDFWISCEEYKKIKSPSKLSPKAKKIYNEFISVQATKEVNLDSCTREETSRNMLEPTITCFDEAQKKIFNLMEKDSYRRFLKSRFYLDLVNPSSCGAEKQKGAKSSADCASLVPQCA
RGS4 act: potentiators or activators of RGS4; HEK293 M3R/inducible RGS4, carbachol calcium flux Fluo4; active compounds read low; B-score at 10 µM; 310,000 compounds, 0.92% hits;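 active means B-score of the integrated calcium signal more than 4 SD below the library mean, with starting fluorescence not abnormally high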;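 further: negative B-score means reduced calcium response which marks RGS4 activation or potentiation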
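Material: M3R-expressing HEK293 line, RGS4 induced by doxycycline | Schedule: Overnight RGS4 induction, 30 min dye load 37 °C, 20 min compound RT | Measured by: Fluo4 fluorescence kinetic imaging of calcium | Read-out: Integrated calcium ratio converted to B score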
MrgX1 allo act: allosterically activates human MrgX1 receptor signaling. Q96LB2. MrgX1-HEK293, Fluo-4 calcium flux, FDSS; active compounds read high. B-score at 10 µM. 310,000 compounds, 0.63% hits. AID 588675;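 active means plate-corrected calcium response at least 3 library SD above typical, normal starting fluorescence, not activating the receptor alone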;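 further: compound read alongside a low EC10 to EC30 dose of BAM8-22 agonist; peak minus trough fluorescence over baseline measured at the second addition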
Lipid droplet: hepatic lipid droplet formation modulation; AID 1656; inhibition, % at 6.5 µM; AML12 mouse hepatocytes, oleate lipid droplets, BODIPY imaging; 240,000 compounds, 0.4% hits;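 active means lipid droplet intensity inhibited by at least 50%, with more than 500 cells counted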
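Test system: AML12 hepatocytes (mouse); reagent: oleate loading, 100 µM; dosing: one dose, 6.5 µM compound; incubation: overnight exposure; signal: fluorescence imaging, 20x objective, two fields per well; read-out basis: % inhibition of corrected integrated BODIPY droplet signal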
RGS4 act valid: confirmation of RGS4 activators; shares compounds with RGS4 act; HEK293 M3R/RGS4 inducible, carbachol calcium flux Fluo4; inhibition, % at 10 µM; 1,100 compounds, 89% hits;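 active means inhibition above 3 SD of the buffer control wells, cut at about 41% in these data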;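 further: signal is the integrated peak-minus-minimum Fluo4 fluorescence over baseline ratio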
RGS4 act ctr: activity in cells without induced RGS4 expression. inhibition, % at 10 µM. 1,100 compounds, 82% hits. shares compounds with RGS4 act. HEK293 M3R non-induced RGS4, Fluo4 calcium flux; after carbachol challenge at its EC90;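 active means inhibition exceeding 3 SD of buffer-only control wells, cut at about 26% in these data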;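 further: percent drop in integrated peak-minus-baseline over baseline Fluo4 ratio after carbachol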
A number is an active result; – = inactive; · = not tested or not shown.

SMILES | MrgX1 antag | MrgX1 agonist | RGS4 inh | RGS4 act | MrgX1 allo act | Lipid droplet | RGS4 act valid | RGS4 act ctr
COc1cccc(OCCn2cc(C(=O)c3ccco3)c3ccccc32)c1 | – | – | – | -11 | – | – | 90 | 50
CCNC(=S)N1CCN(c2nc(-c3cccc(OC)c3)cs2)CC1 | – | – | – | – | – | – | · | ·
CC(/C=C/c1ccc(N(C)C)cc1)=N\N=C(/N)SC1CC(=O)N(c2ccc(C(=O)O)cc2)C1=O (configuration not stated) | – | – | – | – | – | – | · | ·
NC(=O)c1[nH]cnc1N | – | – | – | – | – | – | · | ·
COc1ccc(C(=O)N/N=C/c2ccc3cccc(OCc4ccccc4)c3n2)cc1 | – | – | – | -11 | – | · | 91 | 47
O=C(Nc1cc(Cl)cc(Cl)c1)C(c1ccccc1)N1CCCCC1 (configuration not stated) | – | – | – | – | – | – | · | ·
COc1cccc(C2C3CN(C)CC=C3C(C#N)=C(N)C2(C#N)C#N)c1OC (configuration not stated) | – | – | – | -7.97 | – | – | 53.5 | 45.8
Cc1cc(C(N)=O)c2ccccc2n1 | – | – | – | – | – | · | · | ·
OCCC1CN(C/C(Cl)=C/c2ccccc2)CCN1C1CCCC1 (configuration not stated) | – | – | – | -10 | – | – | 70 | 84
CC(=O)N1CCN(C2=Nc3cccc4cccc2c34)CC1 | – | – | – | – | – | · | · | ·
CC1(C(O)(C#CC[N+]2(C)CCCCC2)c2ccccc2)CCCC1 (configuration not stated) | – | – | – | -15 | – | – | 92 | 95
CCCn1c2ccc(C)cc2c2nnc(SCCN3CCCCC3)nc21 | · | · | – | -8.9 | · | – | 79 | 84
CCCN(CCC)CCCOC(=O)c1ccc(Cl)cc1Cl | – | – | – | -8.3 | – | – | 70 | 84
Cc1cc2oc(=O)c(CC(=O)NCCCN(C)C)c(C)c2c2occ(C(C)(C)C)c12 | – | – | – | -7.9 | – | – | 90 | 51
CCc1ccc(NC(=O)c2sc3nc(C)nc(N4CCN(c5ccccn5)CC4)c3c2C)cc1 | – | – | – | -8.5 | – | – | 64 | 84
COC(=O)c1ccccc1S(=O)(=O)NNC(=O)Nc1ccccc1 | – | – | – | – | – | – | · | ·
Cc1ccc(NC(=O)Cn2c([N+](=O)[O-])cnc2C)cc1Cl | – | – | – | – | – | – | · | ·
CN(CC(=O)Nc1cccc(F)c1)CC(=O)Nc1cccc(S(=O)(=O)N2CCCCCC2)c1 | – | – | – | -7.7 | – | – | 62 | 33
c1ccc2nc3ccccc3nc2c1 | – | – | – | – | – | – | · | ·
COC(=O)CSc1[nH]c2ccc(Br)cc2c1[N+](=O)[O-] | – | – | – | – | – | – | · | ·
CCOC(=O)c1cnc(-n2nc(C)cc2C)nc1Nc1ccc(OC)cc1 | – | – | – | – | – | – | · | ·
CC(C)CC(NC(=O)c1ccc(Cl)cc1)C(=O)OCC(=O)c1ccc2c(c1)NC(=O)CO2 (configuration not stated) | – | – | – | -12 | – | – | 90 | 80
Cc1ccc(-c2csc(NC(=O)c3ccc(C)o3)n2)cc1 | – | – | – | – | – | – | · | ·
Cc1nc(N2CCN(c3ccccn3)CC2)c2c(C)c(C(=O)Nc3ccccc3F)sc2n1 | – | – | – | -7.8 | – | – | 94 | 59
Cc1nc(N2CCN(c3ccccn3)CC2)c2c(C)c(C(=O)Nc3ccc(F)cc3F)sc2n1 | – | – | – | -9 | – | – | 80 | 27
SMILES | MrgX1 antag | MrgX1 agonist | RGS4 inh | RGS4 act | MrgX1 allo act | Lipid droplet | RGS4 act valid | RGS4 act ctr
Cc1ccc(NC(=O)c2cnc(N3CCN(c4ccccn4)CC3)c3ccccc23)c(Br)c1 | – | – | – | -11 | – | – | 91 | 76
CCOC(=O)N1CCN(C(=O)CN(Cc2ccc(Cl)cc2)S(=O)(=O)c2ccc(C)cc2)CC1 | – | – | – | – | – | – | · | ·
COc1ccc(OC)c2sc(N(CCCN(C)C)C(=O)CCS(=O)(=O)c3ccccc3)nc12 | -7.6 | – | – | -13 | – | · | 84 | 58
CNc1nnc(-c2ccncc2)s1 | – | – | – | – | – | – | · | ·
CCOC(=O)N1CCC(NC(=O)c2cnn3c(C(F)(F)F)cc(-c4cccc(OC)c4)nc23)CC1 | – | – | – | -8.4 | – | · | – | –
Cc1cc(NC(=O)CSc2nnc(-c3cccs3)n2N)no1 | – | – | – | – | – | · | · | ·
O=S(=O)(NCc1csc(-c2cccs2)n1)c1cccs1 | – | – | – | -8 | – | · | – | –
COc1cccc(CN2CCCC(C(=O)Nc3ccc(-c4cscn4)cc3)C2)c1 (configuration not stated) | – | – | – | -9.9 | – | – | 92 | 62
CN1C2CCC1CC(NC(=O)CSc1ccc(Cl)cc1)C2 (configuration not stated) | – | – | – | -9 | – | – | 59 | –
O=C1C(Cl)=C(Nc2ccccc2)C(=O)c2ccccc21 | – | – | – | – | – | – | · | ·
COc1ccccc1C(CNC(=O)c1cccc(NS(=O)(=O)c2ccc(C)c(F)c2)c1)N(C)C (configuration not stated) | – | – | – | -8.4 | – | · | 77 | 55
COc1ccc(-c2csc(N3CCN(c4cc(C)nc5ccccc45)CC3)n2)cc1OC | – | – | – | -8.5 | – | – | 92 | 86
CCN(C(=O)CSc1nc2cc(S(=O)(=O)N(CC)CC)ccc2o1)C1CCS(=O)(=O)C1 (configuration not stated) | – | – | – | – | – | – | · | ·
C=CCn1c(C)cc(-c2csc(NC(=O)CCc3nc4ccccc4c(=O)[nH]3)n2)c1C | – | – | – | -8.4 | – | · | 68 | –
CCCCn1c(=O)cc(C)n(-c2ccccc2)c1=O | – | – | – | – | – | · | · | ·
NC(=O)CCN1CCN(Cc2nc(C(c3ccccc3)c3ccccc3)no2)CC1 | – | – | – | -8.7 | – | – | 92 | 58
Cc1nc(N2CCOCC2)c2c(C)c(C(=O)Nc3ccccc3Cl)sc2n1 | – | – | – | – | – | – | · | ·
O=C(CN(C(=O)c1csnn1)c1cccc(Cl)c1)NC1CCCCC1 | – | – | – | – | – | – | · | ·
COc1ccccc1P(=O)(Cc1ccccc1)c1ccccc1 (configuration not stated) | – | – | – | – | – | – | · | ·
CCCC(O)(CCN1CCCCC1)c1ccc(OCC)cc1 (configuration not stated) | – | – | – | – | – | · | · | ·
CCOC(=O)C(C)N1C(=O)S/C(=C\c2ccc(-c3ccccc3C(=O)O)o2)C1=O (configuration not stated) | – | – | – | – | – | – | · | ·
